# Screening data: PubChem BioAssay, Broad Institute
# In the library only some 2.6% were active in any assay of this set; here they are far more common.
# Vif imaging – HIV Vif self-association inhibitors, primary screen, imaging, HEK293T, single point | HEK293T cells, Vif self-association by quenched fluorescence, 24 h | inhibition, % at 7.49 µM | 0.35% of 340,000 active; in the data active = inhibition above about 50%, passing the limit was not always enough; inconclusive = no clear call, values can overlap the other calls; inactive = below about 31%
# miR-122 sensor – miR-122 Renilla sensor signal increase in Huh7, primary screen, miR-122 inhibitor project, cell-based, single point, plate reader; AID 602342, 2012; Huh7 miR-122 Renilla luciferase sensor, 48 h; neutral wells = 0, positive control = 100; 0.3% of 340,000 active; activation (reporter increase), % at 12.5 µM;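 active = mean replicate activation score at least 90 and every replicate individually at or above 90; inconclusive = only one of the two criteria met; inactive = neither criterion met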;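 also: higher luciferase means less miR-122 activity so hits act as miR-122 inhibitors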
# S100A4 inh HTS – inhibitors of S100A4-myosin IIA peptide binding, primary screen, biochemical, fluorescence polarization, TAMRA-MyoIIA peptide | AID 652163, 2013 | 0.14% of 360,000 active | inhibition, % at 10.7 µM | Protein S100-A4 (Homo sapiens), P26447;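 active = mean inhibition of at least 70% across replicates, with every replicate also reaching that level; inconclusive = mean inhibition reaches 70% but some replicates fall short; inactive = mean inhibition below 70%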
# Target sequence (P26447 whole entry, looked up): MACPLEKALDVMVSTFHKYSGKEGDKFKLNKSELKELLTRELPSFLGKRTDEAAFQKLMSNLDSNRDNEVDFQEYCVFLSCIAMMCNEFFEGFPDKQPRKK
#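 Test system: S100A4 monomer protein; Medium: HEPES pH 7.2 with CaCl2, KCl, NaCl, DTT, Triton; Probe or stimulus: TAMRA-labelled myosin IIA heavy-chain peptide probe, 5 nM; Doses: one dose per compound; Times: polarization read 5 min after assay mix addition, stable 5–60 min; Benchmarks: neutral control DMSO, positive control TFP.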
# FN deposit inh – inhibitors of fibronectin matrix deposition, primary screen, AH1F cells, Alexa488-fibronectin fluorescence, plate reader; AH1F fibroblasts, overnight; AID 743247, 2014; inhibition, % at 12.6 µM; 0.086% of 350,000 active;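 active = mean inhibition across replicates of 30% or more, regardless of how many single replicates reach that level; inconclusive = mean under 30% yet at least half of replicates reach 30%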;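 also: positive control wells lacked labelled fibronectin entirely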
#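 Material: AH1F fibroblast monolayer depositing Alexa488-labelled fibronectin into matrix / Amount: 10000 AH1F cells per well / Signal: fluorescence 485/525 nm / Medium: DMEM, 2% serum / Compound: single dose, pinned / Incubation: 1 h cell adhesion before compound, then overnight fibronectin incubation / Reagent: Alexa488-FN, 24 nM final / Read-out: inhibition of fibronectin deposition signal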
# Env fusion inh – inhibitors of HIV-1 Env-driven cell-cell fusion, primary screen, HeLa-JRFL effector, CEM21 target cells, luciferase. 1.1% of 360,000 active. inhibition, % at 12.3 µM;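 active = mean replicate inhibition score of at least 50 and every replicate individually at or above 50; inconclusive = only one of the two criteria met; inactive = mean below 50 and not all replicates reaching 50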;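 also: 0% = plate neutral controls and 100% = maraviroc near 300 nM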
# Ecoli rRNA inh – reduced GFP signal of wild-type E. coli, primary screen, bacterial rRNA inhibitor project, GFP/RFP fluorescence, OD600, single point | E. coli WT GFP vs humanized-ribosome RFP mutants, 24 h; active compounds read low; DMSO median 0, no signal -100 | GFP signal change (wild-type ribosome), % (test concentration not listed) | AID 720706, 2013 | 1.6% of 350,000 active;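 active = significant combined selectivity score with lowered wild-type GFP, culture density cut under 30%, mutant RFP and density less affected; inactive = any of these conditions unmet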
# The depositor's hits bear a star; ? = inconclusive; / = not tested or not shown; [ ] = another dose, or the depositor's remark.
SMILES,Vif imaging,miR-122 sensor,S100A4 inh HTS,FN deposit inh,Env fusion inh,Ecoli rRNA inh
CC(OC(=O)c1c[nH]c2ccccc12)C(=O)N1CCCC1 (stereo unspecified),64*,0,1,3,/,5
CC(C)(C)C1CCC2(CC1)NC(=S)N(c1ccccc1)N2 (stereo unspecified),2,1,/,-8,-45,/
CCC(=O)N1C[C@H](C)[C@@H](OC)CN(C)C(=O)c2ccc(NC(=O)Nc3ccccc3)cc2OC[C@H]1C,/,1[16.7 µM],124*,-20,/,-6
O=C1CCCC(O)=C1Sc1cc(Cl)c(Cl)cc1Cl,4,-3,-42,-13,18,-23*
C[C@@H]1CN([C@H](C)CO)C(=O)c2cc(/C=C/c3ccccc3)cnc2O[C@@H]1CN(C)C(=O)CN1CCOCC1,/,10[16.7 µM],2,/,-9[16.7 µM],-1
CCOc1ccccc1NC(=O)c1cccc2ccccc12,?,23,-1,0,-4,-7
COc1ccc(Cc2c(-c3cccc(Br)c3)nc3ccc(Cl)cn23)c(C)c1,/,3,1,-4,-50,-5
O=[N+]([O-])c1cccc(-c2ccc(CN3CCN(c4ccccc4)CC3)o2)c1,3,2,-3,2,4,-4
CC(=O)N1C[C@@H]2C(c3ccccc3)[C@H](C1)N2C(C)=O (stereo partly specified),/,/,/,-24,/,0
CO[C@@H]1CN(C)C(=O)c2ccc(NS(C)(=O)=O)cc2OC[C@@H](C)N(C(=O)C2CCCCC2)C[C@H]1C,/,/,6,-16,66*[16.7 µM],4
CCCNC(=O)N1[C@H](C#N)[C@@H](c2ccc(-c3cccc(OC)c3)cc2)[C@@H]1CO,/,/,7,9,-30[16.7 µM],3
CCNC(=O)[C@H]1[C@H](CO)[C@H]2Cn3c(ccc(-c4ccccc4)c3=O)[C@@H]1N2Cc1cccnc1,/,3[16.7 µM],-2,/,/,2
COc1ccc(N/C(=N/c2nc(C)cc(C)n2)NC(=O)c2ccccc2)cc1,-4,/,0,-3,-5,-20*
CCOC(=O)c1cccc(NC(=O)CSc2nc3cccnc3n2C)c1,-21,-6,/,2,62*,/
Cn1nc(C(F)(F)F)c(-c2cccc(C(F)(F)F)c2)c1NC(=O)Nc1ccc(F)cc1,-9,5,4,7,1,-28*
CSc1cccc(NC(=S)NC(=O)CCc2ccccc2)c1,2,-4,1,/,-3,-20
CN(CCOc1ccccc1)CC(=O)Nc1ccc(Cl)c(S(=O)(=O)N(C)C)c1,-5,/,-4,-3,22,-37*
CC(C)(C)OC(=O)C1=CC[C@@H](c2ccc(Cl)c(Cl)c2)N(S(=O)(=O)c2ccc(F)cc2)[C@H]1c1cccc(F)c1,34,-4,0,2,93*,15
C[C@H]1CN([C@@H](C)CO)C(=O)c2cccc(NS(=O)(=O)c3cn(C)cn3)c2O[C@H]1CN(C)S(=O)(=O)c1cccs1,/,6[16.7 µM],-2,-11,-4[16.7 µM],1
Cc1nc2ccccc2n1CC(=O)NN,-5,/,-4,4,9,0
COc1cccc(C#Cc2ccc([C@H]3[C@H]4CN(C(C)=O)CC(=O)N4[C@H]3CO)cc2)c1,/,/,-65,/,/,1
O=C(C[C@H]1C[C@H]2c3cc(NC(=O)C4CCC4)ccc3O[C@H]2[C@@H](CO)O1)NCC(F)(F)F,/,3[16.7 µM],-9,0,57*[16.7 µM],1
C[C@@H]1CCCCO[C@@H](CN(C)C(=O)c2ccccc2)[C@H](C)CN([C@@H](C)CO)C(=O)c2cc(NC(=O)Nc3ccc(C(F)(F)F)cc3)ccc2O1,/,-15[16.7 µM],5,/,57*[16.7 µM],-1
Cc1ccc(CNCCCSc2ncccn2)cc1,60*,-3,-2,6,-42,14
CCn1c(C(=O)N2CCCC(C(=O)NCCCc3ccccc3)C2)cc2sccc21 (stereo unspecified),-7,/,/,-2,66*,/
SMILES,Vif imaging,miR-122 sensor,S100A4 inh HTS,FN deposit inh,Env fusion inh,Ecoli rRNA inh
CCOC(=O)c1sc(=S)n(C)c1NC(=O)c1ccc(OC)cc1,2,2,4,3,22,-21*
COc1ccc(S(=O)(=O)Nc2ccc3c(c2)CC(=O)N([C@H](C)CO)C[C@@H](C)[C@@H](CN(C)Cc2ccc(C(=O)O)cc2)O3)cc1,/,2[16.7 µM],-18,-2,-16[16.7 µM],1
COc1ccccc1CCNC(=O)c1cccc(NC(=O)CC2SC(N3CCCCC3)=NC2=O)c1 (stereo unspecified),-25,/,-1,-2,11,-21*
c1ccc2c(C3=NNC(=NC4CCCCC4)SC3)c[nH]c2c1,2,/,-6,-24,10,-34*
O=C(C[C@H]1C=C[C@H](NC(=O)C2CC2)[C@@H](CO)O1)Nc1ccccc1,/,/,14,/,14[16.7 µM],3
C[C@H](CO)N1C[C@H](C)[C@H](CN(C)Cc2ccc(C(=O)Nc3ccccc3N)cc2)Oc2ccc(NC(=O)CCN3CCOCC3)cc2C1=O,/,-5[16.7 µM],-5,-41,/,1
COc1cc(OC)c2c(-c3cccc(-c4ccc(OC(F)(F)F)cc4)c3)cc(=O)oc2c1,-5,-9,-19,-11,9,12
CSc1nsc(NN)n1,-2,10,-2,8,-54,-33*
S=C(NCCCN1CCOCC1)N1CCN(c2nc(-c3ccccc3)cs2)CC1,-11,-3,10,-22,8,-22*
CCC(=O)Nc1ccc2c(c1)OC[C@H](C)N(C(=O)CN(C)C)C[C@@H](C)[C@@H](OC)CN(C)C2=O,/,-8[16.7 µM],44,2,-6[16.7 µM],2
C=CC[n+]1c(-c2ccccc2)csc1NC(C)(C)C,3,/,0,-4,-136,5
CC(=O)N(C)C[C@@H]1Oc2ncc(C#Cc3ccccc3F)cc2C(=O)N([C@@H](C)CO)C[C@@H]1C,/,-2[16.7 µM],-3,-12,18[16.7 µM],0
O=S(=O)(c1cccc(F)c1)N1CC[C@@H]2[C@H]1c1cc(-c3cccc(F)c3)ccc1N[C@@H]2CO,/,1[16.7 µM],/,24,/,-6
COC(=O)C[C@@H]1CC[C@H]2[C@H](COc3ccc(NS(=O)(=O)c4ccc(C)cc4)cc3C(=O)N2C)O1,/,5[16.7 µM],101*,0,5[16.7 µM],-2
S=C1NC2(CCCCCC2)NN1c1ccccc1,/,/,1,4,55*,/
CC[C@]12c3[nH]c4ccccc4c3CCN1C(=O)C(CC(=O)NCc1ccc(OC)c(OC)c1)C[C@@H]2C(=O)N1CCN(C(=O)C2CC2)CC1 (stereo partly specified),/,-2,4,-3,61*,14
CCc1nc2ccc(C(=O)N3CCN(C(=O)c4ccco4)CC3)cn2c1N(C)Cc1ccc(OC)cc1,-2,-6,39,3,72*,4
CCOc1ccc(OCC)c(NC(=O)CN2CCN(c3cc(C)ccc3C)CC2)c1,-22,-1,/,12,61*,/
